For eight molecules, Activity and MIC results are on record in ChEMBL document CHEMBL1152480, “Synthesis of novel carbazole based macrocyclic amides as potential antimicrobial agents” (2009).

In brackets after ≈: the same amount, converted by molar mass.

One test has as its system Rhizoctonia solani. In words: Antifungal activity against Rhizoctonia solani after 3 days by well diffusion assay. Format: functional. The settings on record: for MIC: 72 h. In a few lines:
(§1)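 Fungi maintained on potato dextrose agar (potato 200 g/l, dextrose 20 g/l; pH 6.5) at room temperature (28 ± 2 °C). Well diffusion assay against DMSO control; MIC read as lowest concentration causing prominent inhibition of fungal growth after 3 days incubation at 37 °C.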

The subject of a further test is Curvularia lunata. The test can be described thus: Antifungal activity against Curvularia lunata after 3 days by well diffusion assay. The test is classed as functional. The conditions noted are these: for MIC: 72 h. In outline: as §1
For orientation: A growth-free zone around the sample is the usual read-out of agar diffusion tests.

For another test, the system named is Proteus mirabilis. In words: Antibacterial activity against Proteus mirabilis after 24 hrs by well diffusion assay. The test is classed as functional. In outline:
(§2)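 Bacteria kept on nutrient agar (beef extract, yeast extract, peptone, NaCl; pH 7.2) at room temperature (28 ± 2 °C). Compounds tested by well diffusion against DMSO control, tetracycline reference. MIC taken as lowest concentration giving prominent inhibition of bacterial growth after 24 h at 37 °C.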

Another test deals with Alternaria alternata. The test can be described thus: Antifungal activity against Alternaria alternata after 3 days by well diffusion assay. Format: functional. The conditions noted are these: for MIC: 72 h. In a few lines: as §1
The subject of the next test is Proteus vulgaris. In words: Antibacterial activity against Proteus vulgaris after 24 hrs by well diffusion assay. Format: functional. In a few lines:
as §2

The subject of the next test is Macrophomina phaseolina. The test can be described thus: Antifungal activity against Macrophomina phaseolina after 3 days by well diffusion assay. The test is classed as functional. The conditions noted are these: for MIC: 72 h. In a few lines:
as §1

The test system of the next test is Staphylococcus aureus. The test can be described thus: Antibacterial activity against Staphylococcus aureus after 24 hrs by well diffusion assay. Format: functional. In outline:
as §2

The test system of test [1] is Salmonella enterica subsp. enterica. In words: Antibacterial activity against Salmonella typhi after 24 hrs by well diffusion assay. Format: functional, Salmonella enterica subsp. enterica serovar Typhi. The conditions noted are these: for Activity: Salmonella enterica subsp. enterica serovar Typhi. In outline: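 S. typhi kept on nutrient agar (beef extract, yeast extract, peptone, NaCl, agar; pH 7.2) at 28 ± 2 °C. Agar well diffusion with DMSO as control and tetracycline as reference. MIC taken as the lowest concentration giving prominent inhibition of bacterial growth after 24 h at 37 °C.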

Consider `CCn1c2ccc3cc2c2cc(ccc21)CSc1ccccc1NC(=O)c1cccc(c1)C(=O)Nc1ccccc1SC3`, for which the Activity entry in the test with Rhizoctonia solani, in the test on Curvularia lunata, with Proteus mirabilis, in the test on Alternaria alternata, in the test on Proteus vulgaris and in the test with Macrophomina phaseolina was “Dose-dependent effect” throughout. Further, the Activity entry (in the test on Staphylococcus aureus; in test [1]) was “Dose-dependent effect” each time. In addition, the MIC came out at 30 µg/mL (≈ 50 µM) with Rhizoctonia solani; 20 µg/mL (≈ 33.3 µM) against Curvularia lunata; 50 µg/mL (≈ 83.4 µM) with Proteus mirabilis; 15 µg/mL (≈ 25 µM) against Alternaria alternata; 60 µg/mL (≈ 100 µM) with Proteus vulgaris; 30 µg/mL (≈ 50 µM) with Macrophomina phaseolina. In addition, the MIC against Staphylococcus aureus was found to be 20 µg/mL (≈ 33.3 µM); in test [1], 50 µg/mL (≈ 83.4 µM).
As for `CCn1c2ccc3cc2c2cc(ccc21)CSc1ccccc1NC(=O)COc1cccc(c1)OCC(=O)Nc1ccccc1SC3`, the Activity result with Rhizoctonia solani, in the test with Curvularia lunata, with Proteus mirabilis, in the test with Alternaria alternata, in the test on Proteus vulgaris and with Macrophomina phaseolina was “Dose-dependent effect” each time. In addition, the Activity result (with Staphylococcus aureus; in test [1]) was “Dose-dependent effect” in each case. Besides, the minimal inhibitory concentration (MIC) against Rhizoctonia solani worked out at 50 µg/mL (≈ 75.8 µM); with Curvularia lunata it was 35 µg/mL (≈ 53 µM); with Proteus mirabilis it was 20 µg/mL (≈ 30.3 µM); against Alternaria alternata it was 25 µg/mL (≈ 37.9 µM); against Proteus vulgaris, 60 µg/mL (≈ 90.9 µM); in the test with Macrophomina phaseolina, 45 µg/mL (≈ 68.2 µM). The MIC in the test with Staphylococcus aureus is 40 µg/mL (≈ 60.6 µM); in test [1] it was 30 µg/mL (≈ 45.5 µM).
Regarding `CCn1c2ccc3cc2c2cc(ccc21)CSc1ccccc1NC(=O)COc1ccc2ccccc2c1-c1c(ccc2ccccc12)OCC(=O)Nc1ccccc1SC3`, the Activity entry with Rhizoctonia solani, with Curvularia lunata, in the test on Proteus mirabilis, in the test on Alternaria alternata, in the test on Proteus vulgaris and in the test with Macrophomina phaseolina was “Dose-dependent effect” in each case. In addition, the Activity result (with Staphylococcus aureus; in test [1]) was “Dose-dependent effect” throughout. Moreover, the MIC against Rhizoctonia solani was 20 µg/mL (≈ 23.9 µM); in the test with Curvularia lunata it was 10 µg/mL (≈ 12 µM); against Proteus mirabilis, 5 µg/mL (≈ 5.98 µM); against Alternaria alternata, 10 µg/mL (≈ 12 µM); against Proteus vulgaris it was 5 µg/mL (≈ 5.98 µM); with Macrophomina phaseolina, 15 µg/mL (≈ 17.9 µM). Further, the MIC (with Staphylococcus aureus; in test [1]) was 10 µg/mL (≈ 12 µM) in each case.
In the case of `COC(=O)Nc1nc2ccccc2[nH]1` [CARBENDAZIM], the minimum inhibitory concentration (MIC) with Rhizoctonia solani is 25 µg/mL (≈ 131 µM); with Curvularia lunata, 15 µg/mL (≈ 78.5 µM); against Alternaria alternata, 12 µg/mL (≈ 62.8 µM); in the test with Macrophomina phaseolina it was 18 µg/mL (≈ 94.1 µM).
In the case of `CCn1c2ccc3cc2c2cc(ccc21)CSc1ccccc1NC(=O)c1cccc(n1)C(=O)Nc1ccccc1SC3`, the Activity entry in the test on Rhizoctonia solani, in the test with Curvularia lunata, with Proteus mirabilis, in the test with Alternaria alternata, in the test on Proteus vulgaris and with Macrophomina phaseolina was “Dose-dependent effect” each time. Besides, the Activity entry (with Staphylococcus aureus; in test [1]) was “Dose-dependent effect” each time. The MIC was found to be 20 µg/mL (≈ 33.3 µM) in the test with Rhizoctonia solani; 15 µg/mL (≈ 25 µM) in the test with Curvularia lunata; 5 µg/mL (≈ 8.32 µM) in the test on Proteus mirabilis; 15 µg/mL (≈ 25 µM) in the test with Alternaria alternata; 30 µg/mL (≈ 49.9 µM) against Proteus vulgaris; 10 µg/mL (≈ 16.6 µM) against Macrophomina phaseolina. The MIC in the test with Staphylococcus aureus was determined as 10 µg/mL (≈ 16.6 µM); in test [1], 30 µg/mL (≈ 49.9 µM).
On to `CN(C)[C@@H]1C(O)=C(C(N)=O)C(=O)[C@@]2(O)C(O)=C3C(=O)c4c(O)cccc4[C@@](C)(O)[C@H]3C[C@@H]12` [TETRACYCLINE], for which the MIC against Proteus mirabilis stood at 20 µg/mL (≈ 45 µM); against Proteus vulgaris, 35 µg/mL (≈ 78.8 µM); with Staphylococcus aureus it was 20 µg/mL (≈ 45 µM); in test [1] it was 15 µg/mL (≈ 33.8 µM).
Take `CCn1c2ccc3cc2c2cc(ccc21)CSc1ccccc1NC(=O)c1ccc(cc1)OCc1ccccc1COc1ccc(cc1)C(=O)Nc1ccccc1SC3`: the Activity result in the test with Rhizoctonia solani, in the test on Curvularia lunata, in the test with Proteus mirabilis, in the test with Alternaria alternata, with Proteus vulgaris and with Macrophomina phaseolina was “Dose-dependent effect” each time. Further, the Activity entry (in the test with Staphylococcus aureus; in test [1]) was “Dose-dependent effect” throughout. Also, the MIC in the test with Rhizoctonia solani turned out to be 40 µg/mL (≈ 49.3 µM); with Curvularia lunata, 20 µg/mL (≈ 24.6 µM); against Proteus mirabilis, 10 µg/mL (≈ 12.3 µM); with Alternaria alternata, 15 µg/mL (≈ 18.5 µM); against Proteus vulgaris, 40 µg/mL (≈ 49.3 µM); in the test with Macrophomina phaseolina, 50 µg/mL (≈ 61.6 µM). The results for the MIC (in the test on Staphylococcus aureus; in test [1]) were 30 µg/mL (≈ 36.9 µM) and 20 µg/mL (≈ 24.6 µM), respectively.
On to `CCn1c2ccc3cc2c2cc(ccc21)CSc1ccccc1NC(=O)c1ccccc1-c1ccccc1C(=O)Nc1ccccc1SC3`, for which the Activity entry in the test on Rhizoctonia solani, with Curvularia lunata, in the test on Proteus mirabilis, in the test on Alternaria alternata, in the test on Proteus vulgaris and with Macrophomina phaseolina was “Dose-dependent effect” throughout. In addition, the Activity result (in the test on Staphylococcus aureus; in test [1]) was “Dose-dependent effect” each time. Moreover, the MIC is 20 µg/mL (≈ 29.6 µM) with Rhizoctonia solani; 20 µg/mL (≈ 29.6 µM) with Curvularia lunata; 40 µg/mL (≈ 59.2 µM) against Proteus mirabilis; 25 µg/mL (≈ 37 µM) with Alternaria alternata; 40 µg/mL (≈ 59.2 µM) against Proteus vulgaris; 15 µg/mL (≈ 22.2 µM) against Macrophomina phaseolina. Besides, the minimal inhibitory concentration (MIC) in the test on Staphylococcus aureus was determined as 70 µg/mL (≈ 104 µM); in test [1] it was 60 µg/mL (≈ 88.8 µM).

As usually defined, the MIC is the lowest concentration found to suppress growth. Low values mean a more susceptible organism, high ones a less susceptible organism.
